Results: ChEMBL document CHEMBL3526062, “Role of human UDP-glucuronosyltransferases in the biotransformation of the triazoloacridinone and imidazoacridinone antitumor agents C-1305 and C-1311: highly selective substrates for UGT1A10” (Drug Metab Dispos, 2012)

What was measured:
[1] = Drug metabolism in human intestinal microsomes assessed as metabolite formation treated with C-1305 for 60 mins by ESI-MS/UV-vis spectroscopy in presence of 3 mM UDP-GlcUA; type: ADME, Intestine, Microsome; details: 1 h
Outline: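 Recombinant human UGT1A1 or UGT1A9 (5 μg protein), or single-donor human liver or intestinal microsomes (20 μg), incubated in Tris-HCl pH 7.4 with 5 mM MgCl2, 5 mM saccharolactone, 2% DMSO and 100 or 200 μM substrate. Started with UDP-GlcUA, 60 min at 37°C, in triplicate. Product identified by HPLC with positive-ion ESI-MS and UV/Vis spectra, and confirmed by β-glucuronidase hydrolysis.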

[2] = Drug metabolism in human intestinal microsomes assessed as metabolite formation treated with C-1311 for 60 mins by ESI-MS/UV-vis spectroscopy in presence of 3 mM UDP-GlcUA; type: ADME, Intestine, Microsome; details: 1 h
Outline: (§1)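 Protein (5 μg UGT1A10 or microsomal) incubated with 0.2 mM substrate and 3 mM UDP-GlcUA, 60 min. HPLC on C18 at 25°C with a 15–80% methanol gradient in 0.05 M ammonium formate pH 3.4 at 1 ml/min. ESI positive-ion MS and UV/Vis spectra taken from the peaks. Glucuronide confirmed by 60 min further treatment with 1000 U E. coli β-glucuronidase.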

[3] = molecular target: T1, UDP-glucuronosyltransferase 1A10 (Homo sapiens, UniProt Q9HAW8); assay: Drug metabolism assessed as human recombinant UGT1A10-mediated compound formation treated with C-1311 for 60 mins by ESI-MS/UV-vis spectroscopy in presence of 3 mM UDP-GlcUA; type: ADME; details: recombinant enzyme, 1 h; outline: as §1
T1 sequence (Q9HAW8 whole entry): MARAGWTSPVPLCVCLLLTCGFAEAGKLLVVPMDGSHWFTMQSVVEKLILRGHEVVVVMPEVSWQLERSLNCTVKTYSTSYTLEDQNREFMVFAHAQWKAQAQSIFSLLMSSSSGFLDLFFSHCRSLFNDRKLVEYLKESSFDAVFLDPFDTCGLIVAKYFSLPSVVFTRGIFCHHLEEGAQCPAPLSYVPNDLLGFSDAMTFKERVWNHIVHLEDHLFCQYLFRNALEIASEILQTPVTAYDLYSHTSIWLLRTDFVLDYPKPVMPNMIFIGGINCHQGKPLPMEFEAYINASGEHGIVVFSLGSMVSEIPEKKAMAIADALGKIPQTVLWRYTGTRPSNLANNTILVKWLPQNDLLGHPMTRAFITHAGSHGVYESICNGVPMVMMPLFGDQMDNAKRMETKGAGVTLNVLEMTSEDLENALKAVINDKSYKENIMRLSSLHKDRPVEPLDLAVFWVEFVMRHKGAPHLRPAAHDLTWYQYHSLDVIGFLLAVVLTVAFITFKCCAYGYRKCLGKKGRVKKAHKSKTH

[4] = molecular target: T2, UDP-glucuronosyltransferase 1A9 (Homo sapiens, UniProt O60656); assay: Drug metabolism assessed as human recombinant UGT1A9-mediated compound formation treated with C-1311 for 60 mins by ESI-MS/UV-vis spectroscopy in presence of 3 mM UDP-GlcUA; type: ADME; details: recombinant enzyme, 1 h
T2 sequence (O60656 whole entry): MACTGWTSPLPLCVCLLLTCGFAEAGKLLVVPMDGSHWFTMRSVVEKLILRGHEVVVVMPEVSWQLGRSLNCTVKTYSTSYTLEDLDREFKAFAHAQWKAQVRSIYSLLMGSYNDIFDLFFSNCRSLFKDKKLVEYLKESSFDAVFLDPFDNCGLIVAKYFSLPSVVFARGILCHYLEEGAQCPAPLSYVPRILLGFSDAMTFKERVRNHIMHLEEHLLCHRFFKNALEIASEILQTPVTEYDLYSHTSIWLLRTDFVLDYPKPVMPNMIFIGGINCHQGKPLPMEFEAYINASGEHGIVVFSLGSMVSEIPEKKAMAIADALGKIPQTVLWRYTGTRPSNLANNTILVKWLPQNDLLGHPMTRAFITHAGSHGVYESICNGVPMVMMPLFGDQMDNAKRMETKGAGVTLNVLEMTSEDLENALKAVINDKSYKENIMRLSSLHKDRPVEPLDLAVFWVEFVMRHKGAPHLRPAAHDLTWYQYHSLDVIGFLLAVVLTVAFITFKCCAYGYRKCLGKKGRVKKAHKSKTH

SMILES | Drug metabolism [1] | Drug metabolism [2] | Drug metabolism [3] | Drug metabolism [4]
CN(C)CCCNc1ccc2nnn3c4ccc(O)cc4c(=O)c1c23 | metabolite_detected | – | – | –
CCN(CC)CCNc1ccc2ncn3c4ccc(O)cc4c(=O)c1c23 [C-1311] | – | metabolite_detected | metabolite_detected | metabolite_detected
